Source: ChEMBL document CHEMBL1158122, “Anti-inflammatory, anti-tumor-promoting, and cytotoxic activities of constituents of marigold (Calendula officinalis) flowers” (J Nat Prod, 2006)

Assays:
[1] = Cytotoxicity against human Hs 578T cells after 48 hrs by SRB assay; type: functional
EKVX = experiment: Cytotoxicity against human EKVX cells after 48 hrs by SRB assay; type: functional
[2] = Cytotoxicity against human Raji cells assessed as cell viability at 1000 molar ratio; type: cell-based; settings: read-out: Activity
In short: (§1)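 Raji cells were treated with 32 pmol TPA to induce EBV early antigen activation. The test agent was added at 10, 100, 500 or 1000 mol ratio relative to TPA, and Raji cell viability was measured alongside EA activation.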

HOP-62 = experiment: Cytotoxicity against human HOP-62 cells after 48 hrs by SRB assay; type: functional; settings: HOP-62, 48 h
Malme-3M = experiment: Cytotoxicity against human MALME-3M cells after 48 hrs by SRB assay; type: functional
SN12C = experiment: Cytotoxicity against human SN12C cells after 48 hrs by SRB assay; type: functional
UO-31 = experiment: Cytotoxicity against human UO-31 cells after 48 hrs by SRB assay; type: functional; settings: UO-31, 48 h
In short: (§2)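 Tested in the NCI panel of 60 human tumour cell lines covering lung, colon, melanoma, renal, ovarian, breast and leukaemia. At least five concentrations were run in 10-fold dilutions starting from 10^-4 M. Exposure was continuous for 48 h. Growth or viability was estimated by sulforhodamine B protein staining, and GI50 values were reported.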

[3] = Cytotoxicity against human Raji cells assessed as cell viability at 100 molar ratio; type: cell-based; settings: read-out: Activity; in short: as §1
SF-268 = experiment: Cytotoxicity against human SF-268 cells after 48 hrs by SRB assay; type: functional; settings: SF-268, 48 h
BT-549 = experiment: Cytotoxicity against human BT-549 cells after 48 hrs by SRB assay; type: functional; settings: BT-549, 48 h
NCI-H23 = experiment: Cytotoxicity against human NCI-H23 cells after 48 hrs by SRB assay; type: functional; settings: NCI-H23, 48 h
[4] = Cytotoxicity against human Raji cells assessed as cell viability at 500 molar ratio; type: cell-based; settings: read-out: Activity; in short: as §1
U-251 = experiment: Cytotoxicity against human U251 cells after 48 hrs by SRB assay; type: functional; settings: U-251, 48 h; in short: as §2
[5] = Cytotoxicity against human Raji cells assessed as cell viability at 10 molar ratio; type: cell-based; settings: read-out: Activity; in short: as §1
T47D = experiment: Cytotoxicity against human T47D cells after 48 hrs by SRB assay; type: functional; in short: as §2
CAKI-1 = experiment: Cytotoxicity against human Caki-1 cells after 48 hrs by SRB assay; type: functional; settings: CAKI-1, 48 h
SNB-19 = experiment: Cytotoxicity against human SNB-19 cells after 48 hrs by SRB assay; type: functional; settings: SNB-19, 48 h
OVCAR-3 = experiment: Cytotoxicity against human OVCAR-3 cells after 48 hrs by SRB assay; type: functional; settings: OVCAR-3, 48 h
NCI-H460 = experiment: Cytotoxicity against human NCI-H460 cells after 48 hrs by SRB assay; type: functional; settings: NCI-H460, 48 h
HOP-92 = experiment: Cytotoxicity against human HOP-92 cells after 48 hrs by SRB assay; type: functional; settings: HOP-92, 48 h
TK-10 = experiment: Cytotoxicity against human TK-10 cells after 48 hrs by SRB assay; type: functional; settings: TK-10, 48 h; in short: as §2
PC-3 = experiment: Cytotoxicity against human PC-3 cells after 48 hrs by SRB assay; type: functional; settings: PC-3, 48 h
SK-MEL-2 = experiment: Cytotoxicity against human SK-MEL-2 cells after 48 hrs by SRB assay; type: functional; settings: SK-MEL-2, 48 h
NCI-H226 = experiment: Cytotoxicity against human NCI-H226 cells after 48 hrs by SRB assay; type: functional; settings: NCI-H226, 48 h
RPMI-8226 = experiment: Cytotoxicity against human RPMI8226 cells after 48 hrs by SRB assay; type: functional; settings: RPMI-8226, 48 h
A549 = experiment: Cytotoxicity against human A549 cells after 48 hrs by SRB assay; type: functional; settings: A549, 48 h
SF-295 = experiment: Cytotoxicity against human SF-295 cells after 48 hrs by SRB assay; type: functional; settings: SF-295, 48 h
OVCAR-5 = experiment: Cytotoxicity against human OVCAR5 cells after 48 hrs by SRB assay; type: functional; settings: OVCAR-5, 48 h
K562 = experiment: Cytotoxicity against human K-562 cells after 48 hrs by SRB assay; type: functional; settings: K562, 48 h
Raji [6] = experiment: Inhibition of TPA-induced EBV-early antigen activation in human Raji cells at 500 molar ratio relative to TPA; type: cell-based; set-up: scale not given: the % may be the effect or the level left; settings: human gammaherpesvirus 4
IGROV-1 = experiment: Cytotoxicity against human IGROV1 cells after 48 hrs by SRB assay; type: functional; settings: IGROV-1, 48 h
RXF 393 = experiment: Cytotoxicity against human […] cells after 48 hrs by SRB assay; type: functional; settings: RXF 393, 48 h
786-0 = experiment: Cytotoxicity against human 786-0 cells after 48 hrs by SRB assay; type: functional; settings: 786-0, 48 h
Raji [7] = experiment: Inhibition of TPA-induced EBV-early antigen activation in human Raji cells at 100 molar ratio relative to TPA; type: cell-based; set-up: scale not given: the % may be the effect or the level left; settings: human gammaherpesvirus 4
[8] = Inhibition of TPA-induced EBV-early antigen activation in human Raji cells relative to TPA; type: cell-based, human gammaherpesvirus 4
SK-MEL-5 = experiment: Cytotoxicity against human SK-MEL-5 cells after 48 hrs by SRB assay; type: functional; settings: SK-MEL-5, 48 h
MOLT-4 = experiment: Cytotoxicity against human MOLT-4 cells after 48 hrs by SRB assay; type: functional; settings: MOLT-4, 48 h
KM12 = experiment: Cytotoxicity against human KM12 cells after 48 hrs by SRB assay; type: functional; settings: KM12, 48 h
NCI/ADR-RES = experiment: Cytotoxicity against human NCI/ADR-RES cells after 48 hrs by SRB assay; type: functional
MDA-MB-231 = experiment: Cytotoxicity against human MDA-MB-231 cells after 48 hrs by SRB assay; type: functional; settings: MDA-MB-231, 48 h
MCF7 = experiment: Cytotoxicity against human MCF7 cells after 48 hrs by SRB assay; type: functional; settings: MCF7, 48 h
[9] = Cytotoxicity against human HCT 116 cells after 48 hrs by SRB assay; type: functional; settings: HCT-116, 48 h
SW-620 = experiment: Cytotoxicity against human SW620 cells after 48 hrs by SRB assay; type: functional; settings: SW-620, 48 h
Mus musculus = experiment: Antiinflammatory activity against TPA-induced ear edema in mouse; type: functional
In short: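 Specific-pathogen-free female ICR mice were housed five per cage at 24 ± 2 °C. Inflammation was induced on the ear with TPA at 1 µg/ear, and the test agent was applied per ear. Ear edema inhibition was expressed as ID50 in mg per ear.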

OVCAR-8 = experiment: Cytotoxicity against human OVCAR8 cells after 48 hrs by SRB assay; type: functional; settings: OVCAR-8, 48 h
NCI-H322M = experiment: Cytotoxicity against human NCI-H322M cells after 48 hrs by SRB assay; type: functional
NCI-H522 = experiment: Cytotoxicity against human NCI-H522 cells after 48 hrs by SRB assay; type: functional; settings: NCI-H522, 48 h
HT-29 = experiment: Cytotoxicity against human HT-29 cells after 48 hrs by SRB assay; type: functional; settings: HT-29, 48 h
Raji [10] = experiment: Inhibition of TPA-induced EBV-early antigen activation in human Raji cells at 1000 molar ratio relative to TPA; type: cell-based; set-up: scale not given: the % may be the effect or the level left; settings: human gammaherpesvirus 4
HCT-15 = experiment: Cytotoxicity against human HCT-15 cells after 48 hrs by SRB assay; type: functional; settings: HCT-15, 48 h
Raji [11] = experiment: Inhibition of TPA-induced EBV-early antigen activation in human Raji cells at 10 molar ratio relative to TPA; type: cell-based; set-up: scale not given: the % may be the effect or the level left; settings: human gammaherpesvirus 4
UACC-62 = experiment: Cytotoxicity against human UACC-62 cells after 48 hrs by SRB assay; type: functional; settings: UACC-62, 48 h; in short: as §2
UACC-257 = experiment: Cytotoxicity against human UACC-257 cells after 48 hrs by SRB assay; type: functional; settings: UACC-257, 48 h; in short: as §2
CCRF-CEM = experiment: Cytotoxicity against human CCRF-CEM cells after 48 hrs by SRB assay; type: functional
COLO 205 = experiment: Cytotoxicity against human COLO205 cells after 48 hrs by SRB assay; type: functional; settings: COLO 205, 48 h
MDA-MB-435 = experiment: Cytotoxicity against human MDA-MB-435 cells after 48 hrs by SRB assay; type: functional; settings: MDA-MB-435, 48 h

Molecule `CC1(C)CC[C@]2(C(=O)O)CC[C@]3(C)C(=CC[C@@H]4[C@@]5(C)CC[C@H](O[C@@H]6O[C@H](C(=O)O)[C@@H](O)[C@H](O[C@@H]7O[C@H](CO)[C@H](O)[C@H](O)[C@H]7O)[C@H]6O[C@@H]6O[C@H](CO)[C@@H](O)[C@H](O)[C@H]6O)C(C)(C)[C@@H]5CC[C@]43C)[C@@H]2C1` [CALENDULAGYCOSIDE B] has a GI50 [1] of 97.4 µM, a GI50 (EKVX) greater than 100 µM and a viability at 1000 molar ratio [2] of 70%. For the same molecule, the GI50 (HOP-62) was greater than 100 µM, the GI50 (Malme-3M) was 79.9 µM and the GI50 (SN12C) was 84 µM. It also gave a GI50 (UO-31) of 63.5 µM, a viability at 100 molar ratio [3] greater than 80% and a GI50 (SF-268) greater than 100 µM. For the same molecule, the GI50 (BT-549) was greater than 100 µM, the GI50 (NCI-H23) was 20.2 µM and the viability at 500 molar ratio [4] was greater than 80%. The GI50 (U-251) was 32.3 µM, the viability at 10 molar ratio [5] was greater than 80% and the GI50 (T47D) was greater than 100 µM. The GI50 (CAKI-1) was greater than 100 µM, the GI50 (SNB-19) was greater than 100 µM and the GI50 (OVCAR-3) was greater than 100 µM. For the same molecule, the GI50 (NCI-H460) was greater than 100 µM, the GI50 (HOP-92) was greater than 100 µM and the GI50 (TK-10) was greater than 100 µM. The GI50 (PC-3) was 20.6 µM, the GI50 (SK-MEL-2) was greater than 100 µM and the GI50 (NCI-H226) was greater than 100 µM. For the same molecule, the GI50 (RPMI-8226) was 50.9 µM, the GI50 (A549) was greater than 100 µM and the GI50 (SF-295) was 31 µM. The GI50 (OVCAR-5) was greater than 100 µM, the GI50 (K562) was 81.1 µM and the Activity (Raji [6]) was 40.3%. The GI50 (IGROV-1) was greater than 100 µM, the GI50 (RXF 393) was greater than 100 µM and the GI50 (786-0) was greater than 100 µM. It also gave an Activity (Raji [7]) of 69.2%, an IC50 [8] of 470 molar ratio and a GI50 (SK-MEL-5) greater than 100 µM. The GI50 (MOLT-4) was 86.3 µM, the GI50 (KM12) was greater than 100 µM and the GI50 (NCI/ADR-RES) was greater than 100 µM. The GI50 (MDA-MB-231) was 45 µM, the GI50 (MCF7) was 53.5 µM and the GI50 [9] was greater than 100 µM. For the same molecule, the GI50 (SW-620) was greater than 100 µM, the ID50 (Mus musculus) was 0.05 mg and the GI50 (OVCAR-8) was greater than 100 µM. The GI50 (NCI-H322M) was 26 µM, the GI50 (NCI-H522) was 38.4 µM and the GI50 (HT-29) was 40.9 µM. For the same molecule, the Activity (Raji [10]) was 5.1%, the GI50 (HCT-15) was 94.6 µM and the Activity (Raji [11]) was 100%. The GI50 (UACC-62) was 23 µM, the GI50 (UACC-257) was greater than 100 µM and the GI50 (CCRF-CEM) was greater than 100 µM. For the same molecule, the GI50 (COLO 205) was greater than 100 µM and the GI50 (MDA-MB-435) was greater than 100 µM.
